From ChEMBL document CHEMBL3232989, “First identification of boronic species as novel potential inhibitors of the Staphylococcus aureus NorA efflux pump” (J Med Chem, 2014) come the findings set out here.

Data set [1] has as its system Staphylococcus aureus. In words: Toxicity in Staphylococcus aureus ATCC 25923 at 100 ug/ml after 24 hrs by microdilution method. Format: organism-based. The essentials:
(§1)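 Single-point screen at 100 μg/mL of compound alone in MH broth microdilution, 10^6 CFU/mL, 24 h at 37 °C. Growth is read at 620 nm and visually, giving percent growth inhibition. Compounds inhibiting more than 90% then go to MIC determination. Duplicates.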
In general terms: In broth dilution the organism is exposed to a series of concentrations in liquid medium.

Data set [2] deals with Staphylococcus aureus. In words: Toxicity in fluoroquinolone-resistant Staphylococcus aureus 1199B expressing NorA at 100 ug/ml after 24 hrs by microdilution method. Format: organism-based. The gist of the method:
as §1

Data set [3] deals with T1, Quinolone resistance protein NorA (Staphylococcus aureus) (UniProt P0A0J7).
T1 sequence (whole entry): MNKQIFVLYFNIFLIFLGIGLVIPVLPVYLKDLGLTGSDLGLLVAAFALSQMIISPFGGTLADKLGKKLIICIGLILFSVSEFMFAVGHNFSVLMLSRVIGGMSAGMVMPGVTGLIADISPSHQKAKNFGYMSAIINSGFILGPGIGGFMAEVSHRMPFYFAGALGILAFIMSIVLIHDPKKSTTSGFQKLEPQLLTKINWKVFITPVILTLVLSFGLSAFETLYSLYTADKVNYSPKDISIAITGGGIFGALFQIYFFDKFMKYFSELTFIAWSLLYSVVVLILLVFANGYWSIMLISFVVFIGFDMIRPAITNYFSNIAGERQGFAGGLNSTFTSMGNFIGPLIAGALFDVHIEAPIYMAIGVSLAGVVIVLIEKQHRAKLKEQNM
In words: Inhibition of NorA in fluoroquinolone-resistant Staphylococcus aureus 1199B assessed as potentiation of 4 ug/ml of ciprofloxacin MIC at 100 ug/ml after 24 hrs by microdilution method. The gist of the method:
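Combination with ciprofloxacin 4 μg/mL (MIC/4) against SA-1199B in MH broth microdilution, 10^6 CFU/mL, 24 h at 37 °C, read at 620 nm and visually. Compounds are first screened at 100 μg/mL; actives are 2-fold serially diluted. MMC4 is the lowest inhibitor concentration giving antibacterial activity with subinhibitory ciprofloxacin. Duplicates.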

Data set [4] concerns Staphylococcus aureus. In words: Toxicity in Staphylococcus aureus ATCC 25923 after 24 hrs by microdilution method. It is filed as organism-based. The essentials: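 Mueller–Hinton broth microdilution; inoculum from frozen culture grown 18 h at 37 °C, 10^6 CFU/mL per well. Compounds (10 mg/mL DMSO stock) in 2-fold serial dilutions, highest 128 mg/L, first screened at 100 μg/mL. MIC = complete growth inhibition after 24 h at 37 °C, read at 620 nm and visually; duplicate; ampicillin control.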

`Cc1cc(B(O)O)cnc1N1CCOCC1`: the “growth inhibition (GI)” value in data set [1] and in data set [2] was under 90% each time. In data set [3], the Activity was 64 µg/mL. Besides, the MIC result in data set [4] is reported as “>= 64 ug ml-1”.
Take `CSc1ncccc1B(O)O`: the “growth inhibition (GI)” value in data set [1] and in data set [2] was under 90% throughout. Besides, the Activity in data set [3] was over 128 µg/mL. Moreover, the MIC result in data set [4] is reported as “>= 64 ug ml-1”.
Consider `CC(C)Nc1ccc(B(O)O)cc1`, for which the “growth inhibition (GI)” value in data set [1] and in data set [2] was under 90% throughout. The Activity in data set [3] turned out to be 64 µg/mL. Also, the MIC result in data set [4] is given as “>= 64 ug ml-1”.
Consider `OB(O)c1ccnc(Cl)c1Cl`, for which the “growth inhibition (GI)” value in data set [1] and in data set [2] was under 90% in each case. The Activity in data set [3] came to 32 µg/mL. For the same compound, the MIC result in data set [4] is reported as “>= 64 ug ml-1”.
Turning to `OB(O)c1cncc(Oc2cncc(Cl)c2)c1`, the “growth inhibition (GI)” value in data set [1] and in data set [2] was under 90% throughout. Further, the Activity in data set [3] turned out to be 16 µg/mL. In addition, in data set [4], the MIC entry is “>= 64 ug ml-1”.
Consider `CSc1ncccc1B(OC(C)(C)C(C)(C)O)OC(C)(C)C(C)(C)O`, for which the “growth inhibition (GI)” value in data set [1] and in data set [2] was under 90% each time. Moreover, the Activity in data set [3] was over 128 µg/mL. The MIC entry in data set [4] is given as “>= 64 ug ml-1”.
For `N#Cc1ncccc1B(O)O`, the “growth inhibition (GI)” value in data set [1] and in data set [2] was under 90% throughout. Further, the Activity in data set [3] is over 128 µg/mL. In addition, the MIC result in data set [4] is recorded as “>= 64 ug ml-1”.
Regarding `OB(O)c1cc(Br)cnc1Cl`, the “growth inhibition (GI)” value in data set [1] and in data set [2] was under 90% each time. The Activity in data set [3] is 32 µg/mL. For the same compound, in data set [4], the MIC entry is “>= 64 ug ml-1”.
Turning to `CC(C)(O)C(C)(C)OB(OC(C)(C)C(C)(C)O)c1cccnc1C#N`, the “growth inhibition (GI)” value in data set [1] and in data set [2] was under 90% throughout. Further, in data set [3], the Activity was over 128 µg/mL. For the same compound, the MIC result in data set [4] is “>= 64 ug ml-1”.
Turning to `OB(O)c1cc(Cl)ncc1Cl`, the “growth inhibition (GI)” value in data set [1] and in data set [2] was under 90% in each case. The Activity in data set [3] is 64 µg/mL. Also, in data set [4], the MIC result is on record as “>= 64 ug ml-1”.
For the compound `COc1nccc(B(OC(C)(C)C(C)(C)O)OC(C)(C)C(C)(C)O)c1Cl`, the “growth inhibition (GI)” value in data set [1] and in data set [2] was under 90% each time. Also, the Activity in data set [3] was 32 µg/mL. In addition, in data set [4], the MIC result is recorded as “>= 64 ug ml-1”.
With `O=C(O)c1ccc(B(O)O)cc1`, the “growth inhibition (GI)” value in data set [1] and in data set [2] was under 90% in each case. In addition, in data set [3], the Activity is over 128 µg/mL. In data set [4], the MIC result is given as “>= 64 ug ml-1”.
Turning to `OB(O)c1cccnc1OCc1ccccc1`, the “growth inhibition (GI)” value in data set [1] and in data set [2] was under 90% in each case. In addition, the Activity in data set [3] was determined as 32 µg/mL. The MIC result in data set [4] was “>= 64 ug ml-1”.
As for `F[B-](F)(F)c1cccnc1.[K+]`, the “growth inhibition (GI)” value in data set [1] and in data set [2] was under 90% throughout. For the same compound, the Activity in data set [3] was over 128 µg/mL. For the same compound, the MIC entry in data set [4] is “>= 64 ug ml-1”.
As for `CC(C)(O)C(C)(C)OB(OC(C)(C)C(C)(C)O)c1ccnc(F)c1Cl`, the “growth inhibition (GI)” value in data set [1] and in data set [2] was under 90% each time. In addition, the Activity in data set [3] came out at 16 µg/mL. Moreover, in data set [4], the MIC entry is “>= 64 ug ml-1”.
For `OB(O)c1ccnc(F)c1Cl`, the “growth inhibition (GI)” value in data set [1] and in data set [2] was under 90% throughout. Also, the Activity in data set [3] was determined as 16 µg/mL. Also, in data set [4], the MIC entry is “>= 64 ug ml-1”.
For the compound `CC(=O)n1nc(C)c2cc(B3OC(C)(C)C(C)(C)O3)ccc21`, the “growth inhibition (GI)” value in data set [1] and in data set [2] was under 90% each time. Moreover, the Activity in data set [3] is 128 µg/mL. In addition, the MIC entry in data set [4] is on record as “>= 64 ug ml-1”.
On to `CC(C)(O)C(C)(C)OB(OC(C)(C)C(C)(C)O)c1ccncc1F`, for which the “growth inhibition (GI)” value in data set [1] and in data set [2] was under 90% each time. The Activity in data set [3] is over 128 µg/mL. In data set [4], the MIC result is recorded as “>= 64 ug ml-1”.
On to `CC(C)(O)C(C)(C)OB(OC(C)(C)C(C)(C)O)c1ccnc(Cl)c1Cl`, for which the “growth inhibition (GI)” value in data set [1] and in data set [2] was under 90% throughout. Also, the Activity in data set [3] turned out to be 32 µg/mL. In addition, the MIC entry in data set [4] is “>= 64 ug ml-1”.
On to `OB(O)c1ccccc1F`, for which the “growth inhibition (GI)” value in data set [1] and in data set [2] was under 90% in each case. Further, in data set [3], the Activity came to 16 µg/mL. The MIC entry in data set [4] was “>= 64 ug ml-1”.
As for `CCOC(=O)c1ccccc1B(O)O`, the “growth inhibition (GI)” value in data set [1] and in data set [2] was under 90% in each case. Further, the Activity in data set [3] was over 128 µg/mL. The MIC result in data set [4] is reported as “>= 64 ug ml-1”.
Take `OB(O)c1ccc(F)nc1`: the “growth inhibition (GI)” value in data set [1] and in data set [2] was under 90% throughout. Moreover, the Activity in data set [3] was found to be 32 µg/mL. In addition, in data set [4], the MIC entry was “>= 64 ug ml-1”.
In the case of `OB(O)c1ccnc(Cl)c1`, the “growth inhibition (GI)” value in data set [1] and in data set [2] was under 90% throughout. Besides, the Activity in data set [3] is over 128 µg/mL. The MIC entry in data set [4] was “>= 64 ug ml-1”.
As to `CCOC(=O)Nc1ncc(B2OC(C)(C)C(C)(C)O2)s1`, the “growth inhibition (GI)” value in data set [1] and in data set [2] was under 90% throughout. The Activity in data set [3] was over 128 µg/mL. Also, the MIC entry in data set [4] is “>= 64 ug ml-1”.
As to `Cc1cc(B(OC(C)(C)C(C)(C)O)OC(C)(C)C(C)(C)O)cnc1N1CCOCC1`, the “growth inhibition (GI)” value in data set [1] and in data set [2] was under 90% each time. Further, in data set [3], the Activity worked out at 32 µg/mL. Besides, the MIC entry in data set [4] is “>= 64 ug ml-1”.
`CC(C)(C)OC(=O)Nc1ncc(B2OC(C)(C)C(C)(C)O2)s1`: the “growth inhibition (GI)” value in data set [1] and in data set [2] was under 90% each time. Moreover, the Activity in data set [3] is over 128 µg/mL. Also, the MIC entry in data set [4] is on record as “>= 64 ug ml-1”.
On to `OB(O)c1cccnc1Cl`, for which the “growth inhibition (GI)” value in data set [1] and in data set [2] was under 90% in each case. The Activity in data set [3] was over 128 µg/mL. In data set [4], the MIC entry is given as “>= 64 ug ml-1”.
For `CC1(C)OB(c2ccc3c(cnn3COCC[Si](C)(C)C)c2)OC1(C)C`, the “growth inhibition (GI)” value in data set [1] and in data set [2] was under 90% each time. The Activity in data set [3] was 16 µg/mL. Besides, in data set [4], the MIC entry is listed as “>= 64 ug ml-1”.
As to `CC1(C)OB(c2cnn(C(=O)c3ccccc3)c2)OC1(C)C`, the “growth inhibition (GI)” value in data set [1] and in data set [2] was under 90% in each case. For the same compound, in data set [3], the Activity came to 128 µg/mL. For the same compound, the MIC entry in data set [4] is given as “>= 64 ug ml-1”.
For the compound `CC(C)(O)C(C)(C)OB(OC(C)(C)C(C)(C)O)c1ccnc(Cl)c1`, the “growth inhibition (GI)” value in data set [1] and in data set [2] was under 90% each time. Also, the Activity in data set [3] turned out to be 128 µg/mL. Also, in data set [4], the MIC entry is reported as “>= 64 ug ml-1”.
In the case of `CC(C)(O)C(C)(C)OB(OC(C)(C)C(C)(C)O)c1ccncc1Br`, the “growth inhibition (GI)” value in data set [1] and in data set [2] was under 90% in each case. Further, the Activity in data set [3] was over 128 µg/mL. Also, the MIC entry in data set [4] is “>= 64 ug ml-1”.
Take `COc1ncccc1B(OC(C)(C)C(C)(C)O)OC(C)(C)C(C)(C)O`: the “growth inhibition (GI)” value in data set [1] and in data set [2] was under 90% each time. Further, the Activity in data set [3] is over 128 µg/mL. Also, the MIC result in data set [4] is “>= 64 ug ml-1”.
For the compound `CC(C)(C)OC(=O)n1cccc1B(O)O`, the “growth inhibition (GI)” value in data set [1] and in data set [2] was under 90% each time. Also, in data set [3], the Activity was over 128 µg/mL. Besides, the MIC entry in data set [4] was “>= 64 ug ml-1”.
Turning to `CC(C)(O)C(C)(C)OB(OC(C)(C)C(C)(C)O)c1ccc(Cl)nc1`, the “growth inhibition (GI)” value in data set [1] and in data set [2] was under 90% in each case. The Activity in data set [3] worked out at 128 µg/mL. For the same compound, in data set [4], the MIC result was “>= 64 ug ml-1”.
For the compound `Cc1cc(B(OC(C)(C)C(C)(C)O)OC(C)(C)C(C)(C)O)cnc1Cl`, the “growth inhibition (GI)” value in data set [1] and in data set [2] was under 90% in each case. Further, in data set [3], the Activity was determined as 32 µg/mL. Also, in data set [4], the MIC result was “>= 64 ug ml-1”.
In the case of `CSc1ccc(B(OC(C)(C)C(C)(C)O)OC(C)(C)C(C)(C)O)cn1`, the “growth inhibition (GI)” value in data set [1] and in data set [2] was under 90% throughout. In addition, in data set [3], the Activity is over 128 µg/mL. For the same compound, the MIC entry in data set [4] is given as “>= 64 ug ml-1”.
